{
  "source": "ChEMBL document CHEMBL1938392",
  "about": "“N-Amino acid linoleoyl conjugates: anti-inflammatory activities” (Bioorg Med Chem Lett, 2012)",
  "key": {"[1]": {"system": "RAW264.7", "assay": "Antiinflammatory activity in TNFalpha-stimulated mouse RAW264.7 cells assessed as PGJ level at 1 uM after 20 hrs by ELISA", "type": "functional", "method_in_brief": "(§1)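 Mouse RAW264.7 macrophages were grown in DMEM with 10% FBS and passaged by scraping without trypsin. Cells were seeded at 50,000 per well in DMEM+FCS with TNFα (10 nM) and incubated 20 hrs at 37°C, 5% CO2. Medium was then changed to serum-free DMEM, cells were treated for 2 hrs, and PGJ in the medium was measured by ELISA. DMSO was the vehicle control.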"}, "[2]": {"system": "RAW264.7", "assay": "Antiinflammatory activity in TNFalpha-stimulated mouse RAW264.7 cells assessed as PGJ level at 3 uM after 20 hrs by ELISA", "type": "functional", "method_in_brief": "as §1"}, "[3]": {"system": "RAW264.7", "assay": "Antiinflammatory activity in TNFalpha-stimulated mouse RAW264.7 cells assessed as PGJ level at 0.3 uM after 20 hrs by ELISA", "type": "functional", "method_in_brief": "as §1"}, "[4]": {"system": "RAW264.7", "assay": "Antiinflammatory activity in TNFalpha-stimulated mouse RAW264.7 cells assessed as reduction in cell count at 10 uM after 20 hrs relative to control", "type": "functional", "design": "scale not given: the % may be the effect or the level left", "method_in_brief": "(§2)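 RAW264.7 cells were kept in DMEM/10% FBS and subcultured by scraping. They were plated at 50,000 per well with TNFα (10 nM) for 20 hrs at 37°C, 5% CO2, then switched to serum-free DMEM for 2 hrs of treatment. Cell numbers were compared with the vehicle control.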"}, "[5]": {"system": "RAW264.7", "assay": "Antiinflammatory activity in TNFalpha-stimulated mouse RAW264.7 cells assessed as cell count at 0.3 uM after 20 hrs relative to control", "type": "functional", "method_in_brief": "as §2"}, "[6]": {"system": "RAW264.7", "assay": "Antiinflammatory activity in TNFalpha-stimulated mouse RAW264.7 cells assessed as reduction in cell count at 3 uM after 20 hrs relative to control", "type": "functional", "design": "scale not given: the % may be the effect or the level left", "method_in_brief": "as §2"}, "[7]": {"system": "RAW264.7", "assay": "Antiinflammatory activity in TNFalpha-stimulated mouse RAW264.7 cells assessed as PGJ level at 10 uM after 20 hrs by ELISA", "type": "functional", "method_in_brief": "as §1"}, "[8]": {"system": "RAW264.7", "assay": "Cytotoxicity in mouse RAW264.7 cells assessed as decrease in cell viability at 0.3 to 10 uM after 20 hrs", "type": "cell-based", "conditions": "raw264.7, 20 h"}, "[9]": {"system": "RAW264.7", "assay": "Antiinflammatory activity in TNFalpha-stimulated mouse RAW264.7 cells assessed as reduction in cell count at 1 uM after 20 hrs relative to control", "type": "functional", "design": "scale not given: the % may be the effect or the level left", "method_in_brief": "as §2"}, "[10]": {"system": "RAW264.7", "assay": "Antiinflammatory activity in TNFalpha-stimulated mouse RAW264.7 cells assessed as reduction in cell count at 0.3 uM after 20 hrs relative to control", "type": "functional", "design": "scale not given: the % may be the effect or the level left", "method_in_brief": "as §2"}, "[11]": {"system": "Mus musculus", "assay": "Antiinflammatory activity in po dosed mouse peritonitis model assessed as inhibition of thiglycollate-induced migration of leukocytes into the peritoneal cavity administered 30 mins prior to thiglycollate-challenge", "type": "functional", "method_in_brief": "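Oral doses of 0.3–20 mg/kg in safflower oil were given to mice; controls received safflower oil. Thirty minutes later, 1 ml of sterile-filtered 8% thioglycollate medium was injected i.p. After 3 hrs, peritoneal cells were harvested, erythrocytes were lysed for 2 min, cells were resuspended in PBS/BSA, and differential leukocyte counts were made. N=8.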"}, "[12]": {"system": "RAW264.7", "assay": "Antiinflammatory activity in TNFalpha-stimulated mouse RAW264.7 cells assessed as PGJ level at 2.5 uM after 20 hrs by ELISA", "type": "functional", "method_in_brief": "as §1"}, "[13]": {"system": "Mus musculus", "assay": "Antiinflammatory activity in mouse peritonitis model assessed as accumulation of PGJ per 10^3 peritoneal cells at 0.3 to 20 mg/kg, po after 3 hrs by ELISA", "type": "functional, organism-based", "method_in_brief": "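Mice were dosed by mouth in safflower oil (0.3–20 mg/kg); the safflower oil vehicle served as control. After 30 min they received 1 ml of 8% thioglycollate medium i.p. Peritoneal cells were harvested, cultured for 18 hrs, and PGJ in the medium was measured by ELISA. N=4.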"}, "[14]": {"system": "RAW264.7", "assay": "Antiinflammatory activity in TNFalpha-stimulated mouse RAW264.7 cells assessed as PGJ level at 5 uM after 20 hrs by ELISA", "type": "functional", "method_in_brief": "as §1"}, "[15]": {"system": "RAW264.7", "assay": "Antiinflammatory activity in TNFalpha-stimulated mouse RAW264.7 cells assessed as PGJ level at 0.5 uM after 20 hrs by ELISA", "type": "functional", "method_in_brief": "as §1"}},
  "note": "Active and inactive are the calls of the source. The rule behind the calls is not given here.",
  "data": [
    {"compound": "CCCCC/C=C\\C/C=C\\CCCCCCCC(=O)N[C@H](C)C(=O)O", "values": [
      {"measurement": "Activity", "setting": "[1]", "result": 18, "unit": "pg/mL"},
      {"measurement": "Activity", "setting": "[2]", "result": 233, "unit": "pg/mL"},
      {"measurement": "Activity", "setting": "[3]", "result": "<16", "unit": "pg/mL"},
      {"measurement": "Activity", "setting": "[4]", "result": 30.5, "unit": "%"},
      {"measurement": "Activity", "setting": "[5]", "result": 136, "unit": "%"},
      {"measurement": "Activity", "setting": "[6]", "result": 33.9, "unit": "%"},
      {"measurement": "Activity", "setting": "[7]", "result": 1580, "unit": "pg/mL"},
      {"measurement": "Activity", "setting": "[8]", "result": "Non-toxic"},
      {"measurement": "Activity", "setting": "[9]", "result": 65.9, "unit": "%"}
    ]},
    {"compound": "CCCCC/C=C\\C/C=C\\C/C=C\\C/C=C\\CCCC(=O)NCC(=O)O", "note": "[ARACHIDONOYL GLYCINE]", "values": [
      {"measurement": "Activity", "setting": "[1]", "result": "<16", "unit": "pg/mL"},
      {"measurement": "Activity", "setting": "[7]", "result": 6847, "unit": "pg/mL"}
    ]},
    {"compound": "CCCCC/C=C\\C/C=C\\CCCCCCCC(=O)N[C@@H](C)C(=O)O", "values": [
      {"measurement": "Activity", "setting": "[1]", "result": "<16", "unit": "pg/mL"},
      {"measurement": "Activity", "setting": "[2]", "result": "<16", "unit": "pg/mL"},
      {"measurement": "Activity", "setting": "[3]", "result": "<16", "unit": "pg/mL"},
      {"measurement": "Activity", "setting": "[4]", "result": 55.5, "unit": "%"},
      {"measurement": "Activity", "setting": "[6]", "result": 68.5, "unit": "%"},
      {"measurement": "Activity", "setting": "[7]", "result": 30.3, "unit": "pg/mL"},
      {"measurement": "Activity", "setting": "[8]", "result": "Non-toxic"},
      {"measurement": "Activity", "setting": "[9]", "result": 74.3, "unit": "%"},
      {"measurement": "Activity", "setting": "[10]", "result": 55.6, "unit": "%"}
    ]},
    {"compound": "CCCCC/C=C\\C/C=C\\CCCCCCCC(=O)NCC(=O)O", "note": "[LINOLEOYL GLYCINE]", "values": [
      {"measurement": "Activity", "setting": "[1]", "result": 177, "unit": "pg/mL"},
      {"measurement": "ED50", "setting": "[11]", "result": "< 0.3", "unit": "mg/kg"},
      {"measurement": "Activity", "setting": "[12]", "result": 1843, "unit": "pg/mL"},
      {"measurement": "Activity", "setting": "[13]", "result": "Active"},
      {"measurement": "Activity", "setting": "[7]", "result": 7315, "unit": "pg/mL"},
      {"measurement": "Activity", "setting": "[14]", "result": 3907, "unit": "pg/mL"},
      {"measurement": "Activity", "setting": "[15]", "result": "<16", "unit": "pg/mL"}
    ]}
  ]
}
